SIRT5 block: SIRT5 desuccinylase inhibitors, primary screen, biochemical, fluorescence imaging, single point, set 5. NAD-dependent protein deacylase sirtuin-5, mitochondrial (Homo sapiens), Q9NXA8. Purified SirT5, succinyl-peptide AMC, trypsin-coupled fluorescence. inhibition, % at 15 µM. 1.1% of 330,000 active; in the data active means inhibition above about 15%; inconclusive means no clear call, values can overlap the other calls
Target sequence (Q9NXA8 whole entry, looked up): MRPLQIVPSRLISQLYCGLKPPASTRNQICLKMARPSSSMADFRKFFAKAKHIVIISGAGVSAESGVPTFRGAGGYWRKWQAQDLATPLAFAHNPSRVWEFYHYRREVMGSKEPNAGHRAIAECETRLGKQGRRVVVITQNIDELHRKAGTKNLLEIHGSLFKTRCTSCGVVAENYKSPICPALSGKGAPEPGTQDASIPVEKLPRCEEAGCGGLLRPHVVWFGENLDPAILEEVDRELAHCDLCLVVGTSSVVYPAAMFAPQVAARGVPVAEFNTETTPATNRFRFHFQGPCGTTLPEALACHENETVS
S100A4 MyoIIA: inhibitors of S100A4-myosin IIA peptide binding, primary screen, biochemical, fluorescence polarization, TAMRA-MyoIIA peptide; Protein S100-A4 (Homo sapiens), P26447; 0.14% of 360,000 active; inhibition, % at 10.7 µM; AID 652163, 2013;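 active means mean inhibition of at least 70% across replicates, with every replicate also reaching that level; inconclusive means mean inhibition reaches 70% but some replicates fall short; inactive means mean inhibition below 70%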
Target sequence (P26447 whole entry, looked up): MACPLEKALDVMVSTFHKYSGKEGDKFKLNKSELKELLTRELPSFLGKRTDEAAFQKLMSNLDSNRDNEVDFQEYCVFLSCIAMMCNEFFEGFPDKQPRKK
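Material: S100A4 monomer protein / Buffer or medium: 50 mM HEPES pH 7.2, 10 mM CaCl2, 100 mM KCl / Times: 5 min incubation before reading / Benchmarks: neutral control DMSO, positive control TFP / Reagent: labelled myosin peptide probe, 5 nM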
CAL PDZ FP-1: untagged CAL PDZ binding inhibitors, primary screen, biochemical, fluorescence polarization, HTS | AID 602252, 2012 | purified CAL PDZ, TMR-peptide fluorescence polarization, 1 h | inhibition, % at 24.9 µM | 0.92% of 300,000 active;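 active means mean inhibition of at least 30% with at least half of replicates also reaching 30%; inconclusive means no clear call, values can overlap the other calls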;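 further: 0% = DMSO neutral control and 100% = excess unlabeled competitor peptide PRC23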
DENV2 CPE rescue: inhibitors of DENV2 cytopathic effect, primary screen, cell-based, plate reader, single concentration. DENV2-infected cells, cytopathic effect rescue. CPE inhibition, % at 9.99 µM. 1.7% of 350,000 active; in the data active means CPE inhibition above about 20%, passing the limit was not always enough; inconclusive means no clear call, values can overlap the other calls; tested in BHK-21 cells;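 further: 0% = median of neutral control wells and 100% = median of positive control wells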
CAL PDZ FP-2: CAL PDZ peptide-binding inhibitors, primary screen, biochemical, fluorescence polarization, Cer-tagged CAL PDZ, HTS; Golgi-associated PDZ and coiled-coil motif-containing protein (Homo sapiens), Q9HD26; purified CAL PDZ, TMR-peptide fluorescence polarization, 1 h; inhibition, % at 20 µM; 0.02% of 330,000 active; AID 504414, 2011;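 active means highest replicate inhibition of at least 40%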;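 further: plate controls were DMSO neutral control wells for no effect and unlabeled competitor peptide control wells for full effect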
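System: tagged CAL PDZ domain. Schedule: 1 h room-temperature incubation prior to read. Signal: fluorescence polarization (mP). Measure: percent inhibition from loss of millipolarization.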
ERAP1 inh: human ERAP1 aminopeptidase inhibitors, primary screen, biochemical, single point, plate reader; Endoplasmic reticulum aminopeptidase 1 (Homo sapiens), Q9NZ08; recombinant ERAP1, Leu-AMC fluorescence, 60 min; inhibition, % at 10.7 µM; 0.15% of 340,000 active; AID 652197, 2013;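 active means mean replicate inhibition of at least 30%, or all replicates individually reaching that 30% level; inactive means mean below 30% and not every replicate reaching it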;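 further: 0% = neutral control wells and 100% = L-leucinethiol positive control wells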
An asterisk follows results filed as active; i = inactive; ? = inconclusive; · = no result shown; ! = repeats disagree. This is a sample that favours compounds with a hit; in the whole collection about 2.9% have one here.

SMILES | SIRT5 block | S100A4 MyoIIA | CAL PDZ FP-1 | DENV2 CPE rescue | CAL PDZ FP-2 | ERAP1 inh
C[C@H](CO)N1C[C@H](C)[C@H](CN(C)S(=O)(=O)c2ccc(Cl)cc2)OCCCC[C@H](C)Oc2ccc(NC(=O)c3ccccc3)cc2C1=O | -4 | 8 | · | 21* | · | 1
C[C@@H]1CCCCO[C@@H](CN(C)C(=O)C2CCCCC2)[C@H](C)CN([C@@H](C)CO)C(=O)c2cc(NS(=O)(=O)c3cn(C)cn3)ccc2O1 | -3 | -3 | · | 7 | · | 0
CC(NC(=O)c1cc(-c2ccncc2)nc2ccc(Br)cc12)C1CCCO1 (stereo unspecified) | -4 | -61 | 45* | -4 | -2 | -5
CC(C)CC#Cc1ccc2c(c1)O[C@@H](CN(C)C(=O)C1CCCCC1)[C@@H](C)CN([C@H](C)CO)S2(=O)=O | 22* | -1 | · | -5 | · | -3
Cc1ccccc1N1CC(C(=O)O)CC1=O (stereo unspecified) | 29* | 2 | -3 | 3 | 0 | -2
N=c1c(C(=O)NCC2CCCO2)cc2c(=O)n3ccccc3nc2n1C1CCCC1 (stereo unspecified) | -135 | -10 | 0 | -2 | -3 | i
CCCCOCCCNC(=O)C[C@@H]1C[C@@]2(C(=O)OC)CC(C)(C)CC=C2N(Cc2ccc3c(c2)OCO3)C1=O | 7 | 2 | · | 28* | · | 0
COCCNC(=O)C[C@H]1C[C@@H]2c3cc(NC(=O)Nc4ccccc4)ccc3O[C@@H]2[C@H](CO)O1 | -1 | 1 | · | 16 | · | -2
C[C@@H]1CN([C@H](C)CO)C(=O)c2cccc(NC(=O)c3nc4ccccc4s3)c2O[C@H]1CN(C)C(=O)NC1CCCCC1 | 7 | 7 | · | 45* | · | 4
CO[C@H]1CN(C)C(=O)c2ccc(NC(=O)C3CC3)cc2OC[C@H](C)N(C)C[C@@H]1C | · | -12 | · | 13 | · | -5
O=C(NCc1cccs1)c1cccc(Nc2nc3ccc(Br)cc3[nH]2)c1 | · | -5 | -3 | 22* | -1 | 1
COCC#Cc1ccc2c(c1)O[C@H](CN(C)Cc1ccccc1)[C@@H](C)CN([C@H](C)CO)S2(=O)=O | 1 | 0 | · | 28* | · | 2
COCC(=O)N1CC2(C1)[C@H](c1ccccc1)[C@H](CO)N2C(=O)c1ccccc1 | 2 | 6 | · | 5 | · | -3
CN1C(=O)c2cc(NC(=O)Cc3cccs3)ccc2OC[C@@H]2O[C@H](CC(=O)NCC3CCCCC3)CC[C@@H]21 | 2 | -5 | · | ? | · | -2
Cc1ccc(S(=O)(=O)N2[C@@H]3CNC[C@H]2C3c2ccc(-c3cccc(F)c3)cc2)cc1 (stereo partly specified) | 4 | -10 | · | -4 | · | 2
COc1ccccc1CNC(=O)C[C@@H]1C[C@H]2c3cc(N(C)C)ccc3O[C@H]2[C@@H](CO)O1 | 1 | 4 | · | 47* | · | 0
COc1ccc2ccccc2c1CNC(C)c1ccccc1 (stereo unspecified) | 1 | -2 | -2 | 36* | · | -2
C[C@H]1CN([C@@H](C)CO)C(=O)Cc2cc(NC(=O)CCC(F)(F)F)ccc2O[C@@H]1CN(C)C | 4 | 108* | · | 0 | · | -2
COc1cccc(CN2C[C@@H](C)[C@H](OC)CN(C)C(=O)c3cc(NS(=O)(=O)c4cn(C)cn4)ccc3OC[C@H]2C)c1 | · | -37 | · | -1 | · | 1
COc1cccc(CN2CCNC(=O)C2CC(=O)NCCN2CCOCC2)c1OC (stereo unspecified) | 2 | -3 | -4 | -14 | -2 | -4
O=C1c2c(Br)c(Br)c(Br)c(Br)c2C(=O)N1c1ccccn1 | -4 | -10 | -4 | 6 | -2 | 1
O=[N+]([O-])/C(C=Nc1ccccc1O)=C\Nc1ccccc1O | 4 | -2 | 35* | -3 | 0 | -4
O=C(NCc1cccnc1)/C(=C/c1ccc(-c2cccc(C(F)(F)F)c2)o1)NC(=O)c1ccccc1 | · | · | 42* | · | 32 | ·
CC(C)(C)C1CCC(=O)N(CCOc2ccccc2)CC1 (stereo unspecified) | 0 | 6 | 5 | 66* | -1 | -3
COc1ccc([C@H]2CC(=O)C=C(c3ccc4ccccc4c3)C2)cc1OC | 15* | -7 | -3 | 7 | -1 | 1
SMILES | SIRT5 block | S100A4 MyoIIA | CAL PDZ FP-1 | DENV2 CPE rescue | CAL PDZ FP-2 | ERAP1 inh
C[C@H](CO)N1C[C@H](C)[C@H](CN(C)Cc2ccccn2)Oc2ncc(-c3ccccc3)cc2C1=O | 3 | -15 | · | -6 | · | 7
O=C(NCc1ccc(F)cc1)c1cccnc1C(=O)O | 23* | 0 | -3 | ? | 0 | -5
COc1ccc(C2=CC(=O)CC(c3ccc(OC)cc3)C2)cc1 (stereo unspecified) | -1 | -14 | 0 | 5 | -1 | 6
COc1ccc(CN(C)C[C@H]2OCCCC[C@H](C)Oc3ccc(NC(=O)Cc4ccccc4)cc3C(=O)N([C@H](C)CO)C[C@H]2C)cc1 | · | · | · | 8 | · | ·
COc1cccc(CN2C[C@@H]3N[C@H](C2)C3c2ccc(-c3ccccc3F)cc2)c1 (stereo partly specified) | 5 | 0 | · | 0 | · | -3
CCCCNc1c(-c2ccc(OC)c(SC(C)CC)c2)nc2cc(C)ccn12 (stereo unspecified) | · | 4 | 2 | -6 | 0 | -2
O=C(c1cc(-c2cccs2)on1)N1CCCc2ccccc21 | -1 | -16 | -5 | 85* | 0 | 3
[N-]=[N+]=Nc1ccccc1C[C@]1(C(=O)NCc2ccccc2)COC(c2ccc(OCCCO)cc2)=N1 | -1 | -4 | · | 18 | · | 0
O=C(CN1CCC(n2nnc3cc(C(F)(F)F)ccc32)CC1)Nc1ccc2c(c1)CCC2 | · | · | -2 | · | 1 | ·
COc1cccc(CN2[C@H](CO)[C@H](c3ccccc3)C23CN(C(=O)C2CCOCC2)C3)c1 | -2 | -3 | · | -10 | · | 1
Cc1ccc(S(=O)(=O)NCC[C@@H]2CC[C@H](NC(=O)Nc3cccc(F)c3)[C@@H](CO)O2)cc1 | 1 | 73* | · | -1 | · | -3

Assay outcomes (PubChem BioAssay)
